Consider 13 compounds from ChEMBL document CHEMBL5143598, “Cytotoxic Sesquiterpenoids from Ammoides atlantica Aerial Parts” (J Nat Prod, 2022).

SMILES strings stand for the structures. Active and inactive are the calls of the source. The rule behind the calls is not given here.

In data set [1] the test system is Jurkat. As to the kind of experiment: Antiproliferative activity against human Jurkat cells assessed as reduction in cell viability measured after 48 hrs by colorimetric based MTT assay. Type of data set: functional. In short, it runs like this:
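Jurkat leukemia cells kept in RPMI with 10% FBS, 2 mM L-glutamine and penicillin/streptomycin at 37 °C, 5% CO2. Plated at 3.5 × 10^3 cells/well and left 24 h, then given fresh medium alone or with serial dilutions (40, 20, 10, 5 μM) for 48 h. Staurosporine 0.2 μM served as positive control. MTT added for 3 h, formazan dissolved in DMF/SDS solution at pH 4.5, OD read at 620 nm. Viability calculated as % of DMSO control. IC50 taken as the concentration giving 50% growth inhibition versus control.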
For orientation: Tetrazolium dyes change colour on reduction, which living cells bring about.

Data set [2] relates to A549. As to the kind of experiment: Antiproliferative activity against human A549 cells assessed as reduction in cell viability measured after 48 hrs by colorimetric based MTT assay. The class given is functional. The settings on record: A549, 48 h.
A further data set relates to A-375. As to the kind of experiment: Antiproliferative activity against human A-375 cells assessed as reduction in cell viability measured after 48 hrs by colorimetric based MTT assay. Conditions: A-375, 48 h. Type of data set: functional.
For the next data set, the system named is MCF7. As to the kind of experiment: Antiproliferative activity against human MCF7 cells assessed as reduction in cell viability measured after 48 hrs by colorimetric based MTT assay. The class given is functional. Conditions: MCF7, 48 h.
Data set [3] can be described thus: Antiproliferative activity against human HaCaT cells assessed as reduction in cell viability measured after 48 hrs by colorimetric based MTT assay.
For data set [4], the system named is A549. As to the kind of experiment: Induction of apoptosis in human A549 cells assessed as increase accumulation of hypodiploid nuclei cells at 5 to 40 uM measured after 24 hrs by PI staining based flow cytometry analysis. Type of data set: functional, cell-based. The settings on record: dose 5-40 µM. The procedure, abridged:
(§1)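 A549, Jurkat or HaCaT cells plated at 3 × 10^4 cells/well, left 24 h, then exposed to 40, 20, 10 or 5 μM for 24 h. Staurosporine 0.2 μM served as positive control. Cells washed in PBS and stained 30 min at 4 °C in the dark with PI in 0.1% Triton X-100/0.1% sodium citrate. Analysed by flow cytometry with debris excluded by forward scatter and DNA on a log scale. Read-out is % hypodiploid nuclei. Three independent experiments in triplicate, mean ± SEM, Mann–Whitney U test.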

In data set [5] the test system is HaCaT. As to the kind of experiment: Induction of apoptosis in human HaCaT cells assessed as increase accumulation of hypodiploid nuclei cells at 5 to 40 uM measured after 24 hrs by PI staining based flow cytometry analysis. The class given is functional, cell-based. The settings on record: dose 5-40 µM. In short, it runs like this: as §1
(In general: A flow cytometer gives signals particle by particle.)

Data set [6] has as its system HaCaT. As to the kind of experiment: Induction of cell cycle arrest in human HaCaT cells assessed as accumulation at G2 phase at 40 uM measured after 24 hrs by PI staining based flow cytometry analysis. Type of data set: functional. In short, it runs like this: (§2)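 HaCaT or Jurkat cells plated at 3 × 10^4 cells/well, left 24 h, then treated with 40, 20, 10 or 5 μM for 24 h. Staurosporine 0.2 μM served as positive control. DNA stained with PI and 10 000 events per sample acquired by flow cytometry. Percentages of cells in G0/G1, S and G2/M were derived from the DNA profiles. Three independent experiments in triplicate, mean ± SEM, Mann–Whitney U test.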

The subject of data set [7] is Jurkat. As to the kind of experiment: Induction of cell cycle arrest in human Jurkat cells assessed as accumulation at S phase measured after 24 hrs by PI staining based flow cytometry analysis. Type of data set: functional. The settings on record: dose 5-40 µM, DDE = dose-dependent effect. The procedure, abridged: as §2
Data set [8] has as its system HaCaT. Nature of the data set: Induction of apoptosis in human HaCaT cells assessed as increase accumulation of hypodiploid nuclei cells measured after 24 hrs by PI staining based flow cytometry analysis. Conditions: dose 5-40 µM, DDE = dose-dependent effect. The class given is functional, cell-based. In short, it runs like this:
as §1

Data set [9] has as its system Jurkat. Nature of the data set: Induction of apoptosis in human Jurkat cells assessed as increase accumulation of hypodiploid nuclei cells measured after 24 hrs by PI staining based flow cytometry analysis. The settings on record: dose 5-40 µM, DDE = dose-dependent effect. Type of data set: functional, cell-based. In short, it runs like this:
as §1

In data set [10] the test system is A549. Nature of the data set: Induction of apoptosis in human A549 cells assessed as increase accumulation of hypodiploid nuclei cells measured after 24 hrs by PI staining based flow cytometry analysis. The class given is functional, cell-based. Conditions: dose 5-40 µM, DDE = dose-dependent effect. The procedure, abridged:
as §1

For orientation: IC50 means the concentration that inhibits the measured activity by half. Turning to `C=C1C(=O)O[C@H]([C@H]2C(=O)C=C[C@]2(C)O)[C@@H]1CCC(C)=O`, the IC50 in the data set on Jurkat [1], with A549 [2], with A-375 and with MCF7 was above 10 µM in each case. Also, the IC50 at 48 h in data set [3] was above 10 µM.

Turning to `C=C1C(=O)O[C@H]2[C@H]1C[C@H](OC(C)=O)[C@](C)(O)[C@@]1(O)[C@@H](O)[C@H]3O[C@@]3(C)[C@H]21` (relative stereo), the IC50 in the data set on Jurkat [1], in the data set with A549 [2], in the data set on A-375 and in the data set with MCF7 was above 10 µM in each case. Besides, the IC50 at 48 h in data set [3] was above 10 µM.

Take `C=C1C(=O)O[C@H](C2=C(C)[C@@H](O)CC2=O)[C@@H]1CCC(C)=O`: the IC50 is 7.7 µM in the data set on Jurkat [1], 8.9 µM with A549 [2], above 10 µM with A-375 and above 10 µM with MCF7. Besides, in data set [3], the IC50 at 48 h was 2.9 µM. Further, the outcome with A549 [4], in the data set on HaCaT [5] and with HaCaT [6] was Active. For the same compound, the Activity entry in the data set with Jurkat [7], in the data set on HaCaT [8], in the data set with Jurkat [9] and in the data set with A549 [10] was “Dde” throughout.

Turning to `C=C1C(=O)O[C@@H]2C1C[C@@H](OC(C)=O)[C@@](C)(O)[C@@]13O[C@@H]1[C@@H]1O[C@]1(C)[C@H]23` (stereo not given in full), the IC50 is 5 µM with Jurkat [1], above 10 µM in the data set on A549 [2], 3.7 µM in the data set on A-375 and 9.6 µM in the data set on MCF7. Further, in data set [3], the IC50 at 48 h came out at 1.6 µM. Further, the outcome in the data set on A549 [4], with HaCaT [5] and in the data set with HaCaT [6] was Active. In addition, the Activity result in the data set on Jurkat [7], in the data set with HaCaT [8], in the data set on Jurkat [9] and in the data set with A549 [10] was “Dde” each time.

With `C=C1[C@@H]2[C@H]3OC(=O)C(COC(C)=O)=C3CC[C@@]2(C)[C@H](O)C[C@@H]1O`, the IC50 in the data set with Jurkat [1], in the data set on A549 [2], with A-375 and with MCF7 was above 10 µM throughout. For the same compound, in [3], the IC50 at 48 h was above 10 µM.

On to `C=C1C(=O)O[C@@H]2C1C[C@@H](OC(C)=O)[C@](C)(O)[C@@]13C=C[C@@](C)(OO1)C23` (stereo not given in full), for which the IC50 in the data set on Jurkat [1] is 4.7 µM; with A549 [2], 4.1 µM; with A-375, above 10 µM; in the data set on MCF7, above 10 µM. Besides, the IC50 at 48 h in data set [3] came out at 1.7 µM.

Consider `CC(C)(O)/C=C/[C@H]1OC(=O)C[C@]1(C)O` (relative stereo), for which the IC50 with Jurkat [1], in the data set with A549 [2], with A-375 and in the data set on MCF7 was above 10 µM each time. Moreover, in data set [3], the IC50 at 48 h is above 10 µM.

For the compound `C[C@H]1CC[C@]23O[C@]12C[C@H](C(C)(C)O)CC[C@@]3(C)O` (relative stereo), the IC50 with Jurkat [1], with A549 [2], in the data set with A-375 and with MCF7 was above 10 µM each time. In addition, in data set [3], the IC50 at 48 h was above 10 µM.

In the case of `C=C1[C@@H]2[C@@H](OC(C)=O)/C(=C(\CO)C(=O)O)CC[C@@]2(C)[C@H](O)C[C@@H]1O`, the IC50 in the data set on Jurkat [1], with A549 [2], with A-375 and in the data set with MCF7 was above 10 µM each time. Further, in [3], the IC50 at 48 h was above 10 µM.

As for `C=C1C(=O)O[C@@H]2[C@H]1C[C@@H](OC(C)=O)[C@@](C)(O)[C@]13O[C@H]1[C@@H](Cl)[C@](C)(O)[C@H]23`, the 50% inhibitory concentration (IC50) in the data set on Jurkat [1], with A549 [2], in the data set on A-375 and in the data set on MCF7 was above 10 µM throughout. Moreover, in data set [3], the IC50 at 48 h is 3.5 µM.

With `CN[C@@H]1C[C@H]2O[C@@](C)([C@@H]1OC)n1c3ccccc3c3c4c(c5c6ccccc6n2c5c31)C(=O)NC4` [STAUROSPORINE], the IC50 in the data set on Jurkat [1] was found to be 3.2 µM.

Consider `CC(=O)O[C@@H]1CC(C)=C2C(=O)C=C(C)[C@@H]2[C@@H](O)[C@H]1C(C)C(=O)O` (relative stereo), for which the IC50 in the data set on Jurkat [1], in the data set on A549 [2], with A-375 and in the data set with MCF7 was above 10 µM in each case. Besides, the IC50 at 48 h in data set [3] is above 10 µM.

As to `C=C(C)[C@@H](O)CC[C@@H](C)C1C[C@H](O)C(C)=C[C@@H]1O` (relative stereo), the IC50 with Jurkat [1], in the data set with A549 [2], in the data set with A-375 and with MCF7 was above 10 µM in each case. Besides, the IC50 at 48 h in data set [3] was above 10 µM.
